Screens as filed in PubChem BioAssay.
KCNK3 block – human KCNK3 channel inhibitors, primary screen, CHO cells, FluxOR thallium flux, B-score. 0.84% of 340,000 active. FluxOR fluorescence; stronger effect = lower value. B-score at 10 µM;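 active means B-score under library mean minus 4 SD, starting fluorescence ratio at most library mean plus 5 SD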;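 further: more negative B-score means stronger inhibition of thallium flux through KCNK3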
hERG protect – hERG rescue from dofetilide block, primary screen, cell-based, CHO-hERG, FluxOR thallium flux, dofetilide IC70; dofetilide IC70 present; 0.51% of 310,000 active; activation (rescue from dofetilide block), less the hit threshold, % at 10 µM;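 active means activation above the mean of controls blocked by dofetilide plus 5 SD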;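 further: thallium influx through hERG after potassium depolarization seen as dye fluorescence rise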
KCNQ1 pot – potentiators or activators of KCNQ1 channel, primary screen, cell-based, thallium flux, high-throughput; Potassium voltage-gated channel subfamily KQT member 1 (Homo sapiens), P51787; CHO-K1 KCNQ1, thallium flux FluxOR fluorescence; stronger effect = higher value; B-score at 10 µM; 0.35% of 310,000 active; AID 2648, 2010;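 active means fluorescence ratio B-score, a plate-corrected score, at least three library SD, with initial intensity B-score within 5 SD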
Target sequence (P51787 whole entry, looked up): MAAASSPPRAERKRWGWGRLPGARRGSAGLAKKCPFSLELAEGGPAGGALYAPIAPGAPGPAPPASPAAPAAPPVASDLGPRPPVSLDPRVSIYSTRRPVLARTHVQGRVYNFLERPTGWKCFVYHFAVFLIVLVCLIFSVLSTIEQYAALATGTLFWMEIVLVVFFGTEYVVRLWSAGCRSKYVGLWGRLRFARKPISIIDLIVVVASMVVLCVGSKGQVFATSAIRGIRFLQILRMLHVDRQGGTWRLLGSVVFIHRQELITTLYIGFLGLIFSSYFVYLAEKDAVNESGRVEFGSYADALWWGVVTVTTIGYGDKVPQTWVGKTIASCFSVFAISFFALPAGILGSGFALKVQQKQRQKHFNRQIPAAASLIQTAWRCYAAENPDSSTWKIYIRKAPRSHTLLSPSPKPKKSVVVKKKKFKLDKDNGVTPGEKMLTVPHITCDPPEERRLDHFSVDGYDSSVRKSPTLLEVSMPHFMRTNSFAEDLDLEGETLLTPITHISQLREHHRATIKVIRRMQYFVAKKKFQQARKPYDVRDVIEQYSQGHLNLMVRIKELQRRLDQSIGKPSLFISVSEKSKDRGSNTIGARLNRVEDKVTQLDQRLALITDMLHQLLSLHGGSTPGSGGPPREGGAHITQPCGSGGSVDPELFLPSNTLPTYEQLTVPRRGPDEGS
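Medium – assay buffer, equal DMSO in all wells · Material – CHO-K1 cell line with stable KCNQ1 potassium channel expression · Signal – kinetic FluxOR thallium fluorescence, 10-s 1-Hz baseline, 110-s post-stimulus read · Compound – single concentration per compound, DMSO matched to controls · Schedule – 37 °C overnight plating, 90-min dark dye load, 20-min compound pretreatment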
KCNK9 block – KCNK9 potassium channel inhibitors, primary screen, HEK293 cells, thallium flux. Potassium channel subfamily K member 9 (Homo sapiens), Q9NPC2. FluxOR thallium flux fluorescence; stronger effect = lower value. B-score at 10 µM. 1.2% of 310,000 active. AID 488922, 2010;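 active means ratio B-score over 3 SD below the library mean, with starting fluorescence within 5 SD of its mean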;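 further: negative B-score means less thallium flux so channel inhibition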
KCNQ1 inh – inhibitors of human KCNQ1 channel, primary screen, cell-based, thallium flux, high-throughput; AID 2642, 2010; B-score at 10 µM; 1.3% of 310,000 active; CHO-K1 KCNQ1, FluxOR thallium flux fluorescence; stronger effect = higher value; Potassium voltage-gated channel subfamily KQT member 1 (Homo sapiens), P51787;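 active means compounds whose thallium flux B-score, printed positive for inhibition, exceeds three library SD while starting fluorescence stays within three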;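 further: channel opened by potassium depolarization with thallium stimulus after 20 min compound exposure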
KCNQ1 inh valid – KCNQ1 potassium channel inhibitors, confirmation, cell-based, Tl flux, duplicate | shares compounds with KCNQ1 inh | KCNQ1 cell line, FluxOR thallium flux fluorescence | inhibition, % at 10 µM | 93% of 1,600 active;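 active means primary screen active, with duplicate mean exceeding buffer control mean plus 3 SD of buffer wells, cut at about 28% in these data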;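 further: 0% = buffer control ratio and 100% = XE991 inhibitor control ratio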
CHO Tl flux – thallium flux effects in parental CHO cells, counter-screen for KCNQ1 inhibitor project, cell-based, Tl flux. shares compounds with KCNQ1 inh. parental CHO-K1, FluxOR thallium flux fluorescence ratio; stronger effect = lower value; zero means no signal rise above baseline. fluorescence ratio (Tl flux) at 10 µM. 21% of 1,600 active. AID 588366, 2011;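 active means mean of duplicate thallium-flux fluorescence ratios in parental host cells more than 5 SD below the buffer control mean, cut at about 0.38 in these data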;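 further: ratio is peak minus minimum fluorescence divided by baseline fluorescence; actives read low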
KCNQ1 APC inh – KCNQ1 channel inhibitors, confirmation, orthogonal assay, cell-based, automated electrophysiology. shares compounds with KCNQ1 inh. KCNQ1-CHO cells, automated patch clamp current. calls only at 10 µM. 20% of 490 active. AID 624120, 2012;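 active means KCNQ1 current drop exceeding 3 SD of negative control wells, seen in both duplicate runs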;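 further: steady state current during a 2 s step from -80 to +40 mV; negative values mean current inhibition and positive values mean potentiation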
KCNQ2 inh – KCNQ2 channel inhibition, selectivity assay for KCNQ1 inhibitor project, cell-based; shares compounds with KCNQ1 inh; KCNQ2 cells, FluxOR thallium flux fluorescence; inhibition, % at 10 µM; 71% of 1,600 active; AID 651746, 2012;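 active means mean percent inhibition of the KCNQ2 thallium signal more than 5 SD above the buffer-only control wells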;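 further: KCNQ2 expressed in CHO cells; 0% = buffer control wells and 100% = XE-991 inhibitor control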
KCNQ1 KCNE1 spec – KCNQ1/KCNE1 channel inhibition, selectivity assay for KCNQ1 inhibitor project, CHO-K1 cells, thallium flux, FluxOR; AID 652147, 2013; FluxOR thallium flux fluorescence; shares compounds with KCNQ1 inh; 77% of 1,600 active; inhibition, % at 10 µM;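 active means mean percent inhibition of duplicate wells above the buffer-only control mean plus 3 SD of those controls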;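 further: 0% = buffer only wells and 100% = XE-991 inhibitor control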
The depositor's hits bear a star; i = inactive; · = no result given; + = active, no number. Sampled rows, rich in hits. Any-hit rate of the full collection: about 3.1%.

SMILES	KCNK3 block	hERG protect	KCNQ1 pot	KCNK9 block	KCNQ1 inh	KCNQ1 inh valid	CHO Tl flux	KCNQ2 inh	KCNQ1 KCNE1 spec	others
CN(C)c1ccc(/C=N/NC(=O)CSc2ccccn2)cc1	i	0.2	i	i	i	·	·	·	·
COc1ccc2oc(/C=C/N(C)C)c(C(=O)c3ccc(Cl)cc3)c2c1	i	-15.1	i	i	6*	114.0*	0.351*	139.0%*	145.0%*
C=CCOn1c(=O)c(-c2ccc(OC)cc2)[n+]([O-])c2ccccc21	i	-7.0	i	i	i	·	·	·	·
CC(C)Cn1c(N)c(C(=O)COC(=O)CCc2nc3ccccc3s2)c(=O)n(C)c1=O	i	-20.1	i	i	8*	132.5*	0.437	84.0%*	96.5%*	KCNQ1 APC inh=i
CCOc1ccccc1NC(=O)COC(=O)c1cnc(C)cn1	i	·	·	·	·	·	·	·	·
CCOC(=O)c1c(NC(=O)CSc2nc3ccccc3o2)sc(C(C)=O)c1C	i	-28.5	i	i	8*	130.0*	0.429	108.3%*	111.5%*	KCNQ1 APC inh=i
O=S(=O)(NCCSCc1ccc(Cl)cc1Cl)c1ccc2c(c1)OCCO2	-9.1*	-1.4	i	i	7*	129.0*	0.43	96.0%*	144.5%*	KCNQ1 APC inh=i
CCc1ccccc1NC(=S)N(CCN1CCCCC1)Cc1ccco1	i	-7.3	i	i	i	·	·	·	·
COc1ccc(CN(C)C(=O)c2cccc(Oc3ccccc3)c2)c(OC)c1OC	i	-11.3	i	i	i	·	·	·	·
COc1ccc(CCNc2nc(N3CCCCC3)nc(N3CCCCC3)n2)cc1OC	i	-6.4	i	i	6*	105.5*	0.368*	122.7%*	+
O=C(Nc1nc(-c2ccccc2)cs1)c1ccccc1NS(=O)(=O)c1ccc(F)cc1	i	-28.9	i	i	10*	105.0*	0.331*	i	151.0%*
Fc1ccc(NC(=S)NCc2cccs2)cc1	i	-7.3	i	i	6*	0.0	0.519	i	47.5%*
OC1(c2cccc(C(F)(F)F)c2)CCN(c2ncnc3c2[nH]c2ccccc23)CC1	i	-25.1	i	i	7*	133.5*	0.369*	118.7%*	146.5%*
COc1ccccc1C(=O)NC(=O)CSc1nnc(SC)s1	i	-16.1	i	i	i	·	·	·	·
COc1cc(C(=O)Nc2ccc(S(=O)(=O)N3CCCCC3)cc2)ccc1OCC(=O)N1CCOCC1	i	·	·	·	·	·	·	·	·
Cc1ccc(C(=O)Nc2nc(=O)n(C(=O)CC(C)C)s2)cc1	i	2.2	i	i	6*	33.5*	0.607	i	i
Cc1nc2ccc(Br)cc2c(-c2ccccc2)c1C(=O)O	i	-17.1	i	i	6*	0.0	0.486	96.3%*	i
COc1ccc2[nH]cc(CCNC(=O)Cc3ccc(F)cc3)c2c1	i	-6.8	i	i	i	·	·	·	·
CC(C)(C)c1nc(NC(=O)Nc2ccccc2)sc1Br	i	-14.2	i	i	7*	91.5*	0.509	i	69.0%*	KCNQ1 APC inh=i
O=C(Cn1cnc2ccccc2c1=O)N1CCN(c2ccccc2)CC1	i	-10.2	i	i	7*	0.0	0.459	i	i
CCN1/C(=C/c2ccc3cc(C)ccc3[n+]2CC)Sc2ccccc21	i	-36.9	i	i	17*	+	0.0355*	i	i
CC(C)N(C(C)C)S(=O)(=O)c1ccc(Cl)nc1	i	-11.5	i	i	i	·	·	·	·
CCC(C(=O)O)n1c2ccccc2c2cn[nH]c(=O)c21 (configuration not stated)	i	-8.6	i	i	i	·	·	·	·
Cn1ncc2c(N3CCN(c4ccc(Cl)c(Cl)c4)CC3)ncnc21	i	-15.8	i	i	10*	103.0*	0.483	i	61.0%*	KCNQ1 APC inh=i
Cc1[nH]n(-c2ncc(-c3ccccc3)s2)c(=O)c1C(c1ccc(Cl)cc1)C(C#N)C#N (configuration not stated)	i	-15.3	i	i	7*	45.0*	0.424	i	69.0%*
SMILES	KCNK3 block	hERG protect	KCNQ1 pot	KCNK9 block	KCNQ1 inh	KCNQ1 inh valid	CHO Tl flux	KCNQ2 inh	KCNQ1 KCNE1 spec	others
CCSC1=C(C#N)C(c2cccs2)C(C(=O)OC)=C(C)N1 (configuration not stated)	i	-3.3	i	i	i	·	·	·	·
O=[N+]([O-])c1cc2oc3c(c2c(C=NCc2ccccc2)c1O)CCCC3	i	-2.2	i	i	i	·	·	·	·
CC1CCCCN1CC(O)COCCC12CC3CC(CC(C3)C1)C2 (configuration not stated)	i	-10.3	i	i	8*	90.5*	0.519	70.7%*	64.5%*	KCNQ1 APC inh=+
CSc1nnc(C)c(/C=C/Nc2ccc(Cl)cc2)n1	i	-1.2	i	i	11*	48.5*	0.429	i	87.5%*
CCCNC(=O)Cn1c(=O)oc2ccccc21	i	-3.2	i	i	i	·	·	·	·
O=C(CC(c1ccccc1)c1ccccc1O)NCc1ccco1 (configuration not stated)	i	-8.9	i	i	i	·	·	·	·
c1ccc(-c2cn3nc4c(nc3n2)CCCC4)cc1	i	-17.2	i	i	8*	39.5*	0.396	76.3%*	75.5%*
COc1cccc(CN(C)Cc2cc(=O)oc3cc(O)c(Cl)cc23)c1	i	-13.9	i	i	i	·	·	·	·
Cc1noc(C)c1C(=O)Nc1ccccc1N1CCOCC1	i	·	·	·	·	·	·	·	·
